# D1 mod: D1 CRE-luciferase signal change, two-sided – cell-based, HEK293 D1, dopamine EC30, D1 allosteric modulator project, primary screen; dopamine EC30 potentiation; actives deviate in either direction; B-score at 10 µM; hit rate 5.9% among 58,000;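 active = luminescence count or its row- and column-corrected plate score outside the 99.7% band of the plate's sample wells, on either side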
# BAP1 block: inhibitors of BAP1 deubiquitinase, primary screen, biochemical, Ub-AMC fluorescence, kinetic. Ubiquitin carboxyl-terminal hydrolase BAP1 (Homo sapiens), Q92560. recombinant BAP1, Ub-AMC hydrolysis fluorescence kinetic; active compounds read low. calls only at 20 µM. hit rate 0.48% among 72,000;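 active = activity remaining at or below 50% of control, provided the compound also passes the data quality filters; inactive = the rest, including low values that fail the filters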;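 note: 100% = DMSO wells rate and 0% = substrate alone blank rate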
# hDAT+cocaine: changed hDAT dopamine uptake under cocaine IC80, either direction, primary screen, cocaine antagonist project, cell-based, LLC-PK1 hDAT, [14C]-dopamine uptake, MLSMR; Sodium-dependent dopamine transporter (Homo sapiens), Q01959; LLC-PK1 hDAT cells, [14C]-dopamine uptake with cocaine IC80; actives deviate in either direction; B-score at 10 µM; hit rate 1.3% among 110,000; AID 449768, 2010;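 active = Z score or B-score, a plate-position-corrected score, falls beyond the plate's 99.7% confidence bounds, in either direction; inactive = both scores lie inside the 99.7% bounds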;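 note: scored against the spread of the other compound wells on the same plate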
# M1 ag: M1 muscarinic receptor agonists, primary screen, CHO-M1 cells, Fluo-4 calcium, agonist mode. B-score at 10 µM. Fluo-4 calcium fluorescence; active compounds read high. hit rate 3% among 64,000;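 active = fluorescence rise, raw or as B-score row- and column-corrected plate score, outside the 99.7% band of its plate's samples, either direction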
# HEK293 NFkB inh: inhibitors of PMA/ionomycin-induced NF-kB reporter, primary screen, antigen receptor NF-kB inhibitor project, cell-based, HEK-293 luciferase reporter, luminescence; HEK-293 NF-kB luciferase reporter; inhibition, % at 3 µM; hit rate 0.21% among 62,000; AID 465, 2006;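 active = inhibition above the mean of all tested compounds plus 3 SD, cut at about 40% in these data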;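 note: 0% = stimulated DMSO wells and 100% = 10 µM reference inhibitor 5653914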
#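 Signal: luciferase luminescence; Material: HEK-293 cells with stable firefly luciferase reporter driven by four HIV NF-kB elements; Probe or stimulus: PMA with ionomycin; Replication: tested once; Times: 1 h compound pretreatment, then 16 h stimulation at 37 °C, 5% CO2; Benchmarks: DMSO and 10 µM reference inhibitor; Evaluation: per-plate % inhibition versus controls.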
# M1 antag: antagonists of rat M1 muscarinic receptor; CHO-M1 cells, Fluo-4 calcium, ACh EC80 antagonist mode; active compounds read low; Muscarinic acetylcholine receptor M1 (Rattus norvegicus), P08482; hit rate 3.4% among 64,000; B-score at 10 µM;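 active = calcium fluorescence response, raw or row-and-column corrected B-score, differing from the plate sample mean either way at a set confidence level, mostly lower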
# Target sequence (P08482 whole entry, looked up): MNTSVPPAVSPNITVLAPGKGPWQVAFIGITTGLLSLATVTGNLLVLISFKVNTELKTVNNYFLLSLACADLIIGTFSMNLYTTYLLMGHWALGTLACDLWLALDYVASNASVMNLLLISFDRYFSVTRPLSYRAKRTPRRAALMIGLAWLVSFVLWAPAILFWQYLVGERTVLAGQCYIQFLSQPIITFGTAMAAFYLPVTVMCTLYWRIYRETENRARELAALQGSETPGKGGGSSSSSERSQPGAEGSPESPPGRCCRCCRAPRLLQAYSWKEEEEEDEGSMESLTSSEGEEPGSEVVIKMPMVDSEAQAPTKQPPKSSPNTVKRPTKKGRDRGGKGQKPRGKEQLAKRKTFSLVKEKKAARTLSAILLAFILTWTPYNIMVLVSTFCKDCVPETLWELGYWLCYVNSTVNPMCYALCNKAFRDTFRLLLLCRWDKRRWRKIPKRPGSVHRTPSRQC
# M1 ag confirm: rat M1 muscarinic receptor agonists, confirmation, CHO-M1 cells, Fluo-4 calcium, duplicate retest; shares compounds with M1 ag; Fluo-4 calcium fluorescence, agonist mode; actives lie on both sides; fluorescence change (max-min) at 10 µM; hit rate 19% among 1,700; AID 1488, 2009;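 active = fluorescence change differs from the solvent-only DMSO control mean at a set confidence level in both duplicate runs; inconclusive = differs from solvent-only control mean in just one of two runs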;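 note: an EC20 dose of acetylcholine follows compound addition during the same imaging run; raw fluorescence intensity difference in instrument units with no normalization to controls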
# M4 ag counter: agonist activity at rat M4 receptor, confirmation, counter-screen for M1 allosteric modulator project, cell-based, agonist mode; CHO M4/Gqi5 cells, Fluo-4 calcium fluorescence; actives lie on both sides; shares compounds with M1 ag; hit rate 9% among 1,700; fluorescence change (max-min) at 10 µM;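 active = fluorescence change differing from the plate's solvent-only control wells at 99.7% confidence in both duplicates, whether higher or lower; inconclusive = differs from solvent controls in only one of two duplicates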
# * marks the source's active call; other numbers are inactive results; i = inactive; ? = inconclusive; · = no result given; ! = repeats disagree. Most compounds without a hit are left out; they make up all but 7.2% or so of the library.
SMILES,D1 mod,BAP1 block,hDAT+cocaine,M1 ag,HEK293 NFkB inh,M1 antag,M1 ag confirm,M4 ag counter
CCn1c(SCC(=O)N2CCCc3ccccc32)nc2cccnc21,-0.585,i,0.227,-1.3,7.1,-0.264,·,·
O=C(Nc1nc2nc(-c3ccccc3)cc(-c3ccccc3)n2n1)c1ccco1,-2.5*,i,0.00847,3.81*,-6.3,0.021,-24.1*,-57.1
COc1ccc2c(=O)c(C(=O)NCCc3ccc(OC)c(OC)c3)c[nH]c2c1,1.88,i,1.41,4.89*,-3.6,-0.919,?,?
Nc1nc(SCc2ccc([N+](=O)[O-])cc2)c2ncn([C@@H]3O[C@H](CO)[C@H](O)C3O)c2n1 (stereo not given in full),·,i,·,·,·,·,·,·
CCC1CCCCN1C(=O)CSc1nnc(-c2cccc(Cl)c2)o1 (stereo not given),-0.214,i,-1.16,2.47*,9.0,0.233,-12.3,-22.9
Cc1cc(NC(=O)COc2ncnc3sc(C)c(C)c23)no1,1.04,i,-0.258,14.6*,15.7,0.448,-11.1,-16.3
COc1cc(C2CC(=O)Nc3ccccc3S2)cc(OC)c1OC (stereo not given),-1.77,i,-1.43,5.95*,10.8,-1.54,-7.17,?
Cc1ccc(C)c(NC(=O)C(CC(=O)O)Cc2ccccc2)c1 (stereo not given),·,i,·,·,·,·,·,·
c1ccc(CSc2nnnn2-c2ccc3c(c2)OCCO3)nc1,1.1,i,-0.197,6.7*,-2.2,0.216,-9.73,-24
O=c1oc2ccc(Br)cc2cc1-c1nnc(-c2ccncc2)o1,·,i,·,·,·,·,·,·
Cc1cccc(-n2ncc3c(NCc4ccccc4)ncnc32)c1,-0.787,i,1.98,-0.453,11.1,-1.53,·,·
CCOc1ccc(C(=O)NCc2ccco2)cc1,·,i,0.784,0.15,-0.9,0.0174,·,·
Cc1ccccc1-c1c(C)oc2c(C)c(O)ccc2c1=O,·,i,·,·,·,·,·,·
C=C(C)c1cccc(C(C)(C)NC(=O)N2CCN(CC)CC2)c1,-1.7,i,-0.79,-0.122,9.1,-0.73,·,·
O=C(c1cc(-c2ccncc2)nc2ccccc12)N1CCN(c2ccc(N3CCOCC3)nn2)CC1,-0.0874,i,-1.28,4.77*,11.0,0.353,-22.1,-28
CNC(=O)c1cc2ccc(OC)cc2oc1=O,-1.32,i,-0.956,3.77*,10.6,-2.31*,132*,92.8
O=C(Nc1ccc(CCC(=O)N2CCCC2)cc1)c1ncn[nH]1,·,i,0.218,1.83*,23.7,-0.00622,6.08,-9.66
CCN(CC)c1ccc2cc(-c3nnc(-c4ccccc4)o3)c(=O)oc2c1,·,·,-0.371,·,·,·,·,·
O=S(=O)(c1cccs1)N1CN(Cc2ccccc2)c2nc3ccccc3nc21,·,·,1.99,·,·,·,·,·
CCn1c(=O)n(CC)c2cc(S(=O)(=O)N3CCc4ccccc43)ccc21,-1.02,i,1.18,2.58*,4.0,0.416,-6.46,-35
c1ccc(-n2nnnc2SCCCSc2nc3ccccc3s2)cc1,0.635,·,1.37,26.8*,18.8,-0.854,26.4,?
COc1ccc(-c2cn3cc(C)ccc3n2)cc1OC,-6.46*,·,1.09,2.24*,-51.9,0.33,?,?
O=C(c1cc(-c2ccccc2)nc2ccccc12)N1CCN(c2ccccn2)CC1,-2.74,i,0.389,4.07*,15.1,-1.2,-15.8,-41
Cc1ccc(C2=Nn3cnnc3SC2)cc1,·,i,·,·,·,·,·,·
COC(=O)c1c(NC(=O)Cc2ccccc2)sc(C)c1C,·,·,-0.148,·,·,·,·,·
SMILES,D1 mod,BAP1 block,hDAT+cocaine,M1 ag,HEK293 NFkB inh,M1 antag,M1 ag confirm,M4 ag counter
Cc1ccc(CS(=O)(=O)CCC(=O)NCc2cccs2)cc1,0.344,i,-1.42,4.05*,16.3,0.563,-20.5,-39.4
CCN1CCCC1CN=Cc1c(O)n(-c2ccccc2)c(=O)c2ccccc12 (stereo not given),-0.565,i,-1.02,5.72*,15.4,0.187,5.29,-72.4
COc1ccc(N2C(=O)CC(N3CCN(c4ccc(S(=O)(=O)N5CCCC5)cc4)CC3)C2=O)cc1 (stereo not given),-0.477,i,-0.057,-0.555,6.1,-0.422,·,·
CN(C)c1nc(SCCOC(=O)COc2ccc(Cl)cc2Cl)nc(N(C)C)n1,1.15,i,·,1.97*,1.2,-1.23,10.6,?
COc1cccc(OCCn2cc(C(=O)c3ccco3)c3ccccc32)c1,-1.1,·,-0.0323,5.01*,0.4,-0.0581,-19.2,-38.5
COc1cc(-c2c(C#N)c(N)nc3sc(C(=O)c4ccccc4)c(N)c23)cc(OC)c1OC,·,i,·,·,·,·,·,·
CCCn1c(C)cc(C(=O)CSc2nnc3n(CCC)c(=O)c4ccccc4n23)c1C,-1.54,i,·,-0.81,-0.7,0.395,·,·
CCOc1ccc(C=Nc2ccccc2Sc2c(C)n[nH]c2C)cc1,·,i,·,·,·,·,·,·
Cn1c(=O)c2nc(NCc3ccccc3)cnc2n(C)c1=O,0.252,i,·,10.2*,16.8,1.27,203*,166*
COC(=O)C(NC(=O)Nc1ccccc1OC)C(C)C (stereo not given),·,·,-0.437,·,·,·,·,·
O=C(Nc1ccccc1C(=O)O)c1cc(S(=O)(=O)Nc2ccc(Br)cc2)ccc1Cl,·,i,·,·,·,·,·,·
COc1ccc(NC(=O)CSc2nc3ccc([N+](=O)[O-])cc3[nH]2)c(OC)c1,·,i,·,·,·,·,·,·
O=C(Nc1cccc(Cl)c1)Nc1nccs1,-1.26,i,0.555,3.54*,-17.5,-1.21,-11.3,?
CCOc1ccc(C2C(C#N)=C(N)Oc3n[nH]c(C)c32)cc1OC(=O)C1CC1 (stereo not given),-0.615,i,-1.14,4.64*,20.4,1.2,1.15,-19.3
CCCCOc1ccc(-c2nnc(-c3ccncc3)o2)cc1,-0.0422,i,0.961,2.69*,-8.2,-0.493,-18.3,?
Cc1ccc2occ(C(c3nnnn3C3CCCC3)N3CCN(C(=O)c4ccco4)CC3)c(=O)c2c1 (stereo not given),-0.272,i,0.434,2.66*,-7.8,-1.97,?,?

# Bioassay records deposited in PubChem by several laboratories.
